Compound activity from PubChem BioAssay.
ARNT TACC3 PPI – disruptors of ARNT/TACC3 protein interaction, primary screen, biochemical, AlphaScreen, single concentration; Transforming acidic coiled-coil-containing protein 3 (Homo sapiens), Q9Y6A5; AlphaScreen His-ARNT PAS-B/GST-TACC3 binding, luminescence; TACC3 fragment carries E629A point mutation; inhibition, % at 9.99 µM; hit rate 0.66% among 390,000;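 active = mean inhibition of replicates at least 50% and at least half of replicates each reaching 50%; inconclusive = half or more replicates reach 50% but mean below 50%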;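 also: 0% = complete ARNT plus TACC3 wells and 100% = ARNT alone without TACC3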
AI-2 QS modul – Vibrio harveyi AI-2 quorum sensing modulators, primary screen, JMH597 strain, luminescence/OD600 ratio. Vibrio harveyi JMH597 AI-2 luminescence/OD600 ratio, 9 h; hits give low values; strain lacks LuxN and CqsS sensors; 0 = neutral-control median. activity change, % at 7.5 µM. hit rate 0.4% among 300,000; in the data active = activity change below about -75%, passing the limit was not always enough; inconclusive = no clear call, values can overlap the other calls;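 also: luminescence divided by OD600 gain over 9 h not by final OD600 alone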
HIF activator – HIF pathway transcriptional activators, primary screen, cell-based, U2OS HRE-luciferase, luminescence; AID 1910, 2009; activation, % at 7.5 µM (by protocol); hit rate 0.32% among 300,000; U2OS HRE-luciferase reporter; normalized: DMSO 0%, desferrioxamine 100%;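 active = mean activation of at least 10% of the iron chelator positive control signal, with at least half of replicates also reaching 10%; inconclusive = mean and replicate majority disagree about reaching 10%; inactive = mean and most replicates under 10%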
T cruzi repl – inhibitors of intracellular T. cruzi growth, primary screen, luminescence, NIH3T3 host cells. T. cruzi beta-gal in NIH3T3, 90 h. AID 1885, 2009. hit rate 1.4% among 300,000. inhibition, % (test concentration not listed);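 active = mean inhibition across valid replicates above about 55%, limit read from the data; inconclusive = mean below that limit but half or more replicates reach it; inactive = mean below it, under half of replicates reach it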;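 also: signal also drops with host cell toxicity which is not excluded here; 0% = plate median of DMSO wells and 100% = zero luminescence signal; higher percent means less beta-gal luminescence so fewer parasites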
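System – NIH/3T3 host cells with β-galactosidase reporter T. cruzi · Doses – single 50 nL compound addition per well in DMSO · Reagent – 5000 T. cruzi trypomastigotes/well · Medium – Low-serum DMEM with 2% FBS · Timing – ≥90 h infection period, 3 h prior cell attachment · Evaluation – parasite load inhibition, % · Technique – GalScreen luminescence, 60 min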
* marks the source's active call; other numbers are inactive results; ? = inconclusive; · = no result shown. Rows were chosen to be rich in hits. Some 2% of all compounds tested hit in one or more screens of this group.

SMILES	ARNT TACC3 PPI	AI-2 QS modul	HIF activator	T cruzi repl
CCS(=O)(=O)N1CCCCN2[C@H](CO)[C@@H](c3ccc(C#Cc4ccccc4OC)cc3)[C@H]2C1	13	·	·	·
COc1cccc(/C=N/Nc2ncnc3c2ncn3Cc2ccccc2)c1O	34	21	68*	34
CCNC(=O)C[C@@H]1CC[C@H]2[C@@H](COc3ccc(NC(=O)Nc4cccc(F)c4)cc3C(=O)N2C)O1	4	·	·	·
COCCN=c1scc(-c2cccs2)n1/N=C(\C)c1ccco1	46*	29	4	0
CCOC(=O)c1cc2c(=O)n3ccccc3nc2n(C(C)C)c1=NC(=O)c1c(-c2c(F)cccc2Cl)noc1C	-3	10	0	58*
Cc1cccc(OCC(=O)NC(=S)NNC(=O)c2ccncc2)c1	56*	10	0	-6
c1ccc(Nc2ccc3c4c(cccc24)CC3)cc1	-10	-5	0	65*
O=C(NC(=S)Nc1ccccc1)c1ccc(Br)o1	-21	8	3	-6
CCOC(=O)CCS(=O)(=O)c1nc(-c2ccccc2)cc(C(F)(F)F)n1	0	19	10*	-56
COc1ccccc1-c1ccc2n(c1=O)C[C@H]1[C@H](CO)[C@@H](C(=O)NCCCN(C)C)N(C(C)=O)[C@@H]21	-15	·	·	·
O=C(C[C@H]1CC[C@@H]2[C@H](COC[C@H](O)CN2CCc2ccccc2)O1)N1CCC(Cc2ccccc2)CC1	-12	·	·	·
CC(C)Cc1nnc(NC(=O)c2cccc(S(=O)(=O)N3CCN(C)CC3)c2)s1	-7	16	0	60*
CC(=O)N1[C@@H]2c3ccc(-c4cccc(F)c4)c(=O)n3C[C@H]1[C@H](CO)[C@H]2C(=O)NCC1CC1	2	·	·	·
O=c1ccc2cc3c4c(c2o1)CCCN4CCC3	-4	17	-2	-3
O=C1CN(/N=C/c2ccc([N+](=O)[O-])o2)C(=O)N1	·	-89*	0	?
Cc1cc(Br)c2c(c1)/C(=C/C(=O)c1cccs1)C(=O)N2	18	16	0	58*
CN(C)C(=O)/C(=C/c1cn(-c2ccccc2)nc1-c1cccc([N+](=O)[O-])c1)NC(=O)c1ccccc1	-3	24	0	20
O=C(NNS(=O)(=O)c1ccccc1)c1ccc(S(=O)(=O)N2CCCCC2)cc1	-39	-96*	2	5
Cc1ccc(NC(=S)NC(=O)C2CC2)cc1Cl	1	-39	·	·
O=C(C[C@@H]1CC[C@H](NC(=O)NC2CCCCC2)[C@H](CO)O1)NCc1ccccc1	-4	·	·	·
CN(C)S(=O)(=O)c1cc(NC(=O)CNCc2ccccc2)ccc1Cl	-3	4	3	18
Cc1noc(C)c1NC(=O)Nc1ccc2c(c1)C(=O)N([C@H](C)CO)C[C@H](C)[C@H](CN(C)CC1CC1)OCCCC[C@H](C)O2	5	·	·	·
Cc1ccc(C(C)C)c(OCc2nn(CC(=O)c3ccc(Cl)cc3)c3[n+]2CCCCC3)c1	16	36	-1	86*
O=C(NC(=S)Nc1ccc(Oc2ccccc2)cc1)c1ccc(Cl)cc1	-18	46	0	62*
Cc1ccc(S(=O)(=O)c2ncccc2[N+](=O)[O-])cc1	30	36	-24	65*
SMILES	ARNT TACC3 PPI	AI-2 QS modul	HIF activator	T cruzi repl
O=C(NC1Cc2ccccc2C1)[C@H]1[C@H](CO)[C@H]2Cn3c(cccc3=O)[C@H]2N1C(=O)c1cnccn1	-6	·	·	·
Cc1cc(=O)oc2c3c(cc(OCC(=O)N4CCC[C@H]4C(=O)O)c12)OC(C)(C)CC3	32*	30	0	-19
CC(=O)O/N=C/c1c(N2CCOCC2)n(C)c2ccccc12	6	28	0	61*
CCCC#Cc1cnc2c(c1)C(=O)N([C@H](C)CO)C[C@@H](C)[C@H](CN(C)C(=O)NCCC)O2	-1	·	·	·
Cc1cc(=S)nc(-c2ccccn2)[nH]1	59*	4	0	19
O=C(COc1nncc2ccccc12)Nc1c(F)c(F)c(F)c(F)c1F	-18	-6	-1	2
O=C(Cc1ccccc1F)Nc1ccc(S(=O)(=O)Nc2ncccn2)cc1	2	-76*	1	0
CC(C)NC(=O)N(C)C[C@H]1Oc2cc(C#Cc3ccc(F)cc3)ccc2S(=O)(=O)N([C@@H](C)CO)C[C@H]1C	-6	·	·	·
CN(C)CCCNC(=O)C[C@H]1CC[C@@H]2[C@@H](COc3ccc(NS(C)(=O)=O)cc3C(=O)N2C)O1	-8	·	·	·
CN1Cc2cccc3c2C(Cc2ccccc2S3)C1 (stereo not given)	6	12	0	58*
O=C(Oc1ccccc1)c1ccccc1	-4	·	·	·
COc1ccc(CN(C)C[C@H]2Oc3ccc(NC(=O)NC4CCCCC4)cc3C(=O)N([C@@H](C)CO)C[C@@H]2C)cc1	-4	·	·	·
C[C@@H]1CN([C@H](C)CO)C(=O)c2cc(C#CCN(C)C)cnc2O[C@H]1CN(C)Cc1ccccc1F	2	·	·	·
Cc1ccc(NC(=O)c2c(C(F)(F)F)nn(C)c2Cl)cc1C	-19	3	1	-1
COCCNc1nc(-c2cc(C)n(CCc3ccc(OC)cc3)c2C)cs1	-2	142	-1	60*
CC1(C)Cc2c(sc3ncn(N)c(=N)c23)CO1	25	4	0	-7
CN(C)CCN(C(=O)c1ccc(N2C(=O)CCC2=O)cc1)c1nc2cc3c(cc2s1)OCO3	4	3	0	57*
CCOC(=O)C1CCCN(Cc2ccc(OCc3ccccc3)c(OC)c2)C1 (stereo not given)	-2	6	-25	63*
CC(C)Cc1ccc(CN2CCCC(NC(=O)CSc3nncn3C)C2)cc1 (stereo not given)	-11	30	0	55*
O=C(Nc1ccccc1)NC1(c2cn(CC(=O)N3CCN(c4ccccc4)CC3)nn2)CCCCC1	34	·	·	·
Cc1ccc(C)c(-n2c(-c3ccc(Br)cc3)csc2=NC(=O)c2ccccc2F)c1	-2	11	-7	64*
CCCN(CC#CC(O)(c1ccccc1)c1cccnc1)CCC (stereo not given)	-6	45	-1	65*
CCN1CCN(c2ccc(S(=O)(=O)N3CCCCC3)cc2NC(=O)COc2ccccc2)CC1	8	25	0	58*
COc1cccc(C(=O)O/N=C(\N)Cc2ccc(Cl)cc2)c1	-7	-92*	1	3
CCOC(=O)N/N=C\c1ccc([N+](=O)[O-])s1	-1	2	0	25
CSc1cccc(CN2CCCC(CO)(Cc3cccc(Cl)c3)C2)c1 (stereo not given)	-15	20	0	62*
COc1ccc(NC(=O)c2ccc([N+](=O)[O-])o2)cc1	5	-4	3	24
